Measured values collected from several papers.
Compare with care: the assays were run in different laboratories.
KIT D816H: Mast/stem cell growth factor receptor Kit (KIT, Homo sapiens, UniProt P10721, D816H)

SMILES | target | read-out | action | technique | concentration | quantity | result
N[C@@H]1CCN(c2nccc(-c3cnn4ncccc34)n2)C1 | Mast/stem cell growth factor receptor Kit (KIT, Homo sapiens, UniProt P10721, V559D/V654A) | binding | – | – | 1 µM | remaining binding | 100%
CC/C(=N\NC(=O)NCc1cccc(O)c1)c1ccc(O)c(C)c1O | Mast/stem cell growth factor receptor Kit (KIT, Homo sapiens, UniProt P10721, V560G) | enzyme activity | inhibitor | – | 0.1 µM | inhibition | 0.1%
O=C(NC[C@@H]1[C@H]2CN(C(=O)OCc3cc(C(F)(F)F)cc(C(F)(F)F)c3)C[C@@H]12)c1ccc2[nH]nnc2c1 | KIT D816H | cell-free assay | – | competition with immobilised ligand | 1 µM | remaining binding | 100%
Nc1ncnc2occ(-c3ccc(NC(=O)Nc4cc(C(F)(F)F)ccc4F)cc3)c12 | Mast/stem cell growth factor receptor Kit (KIT, Homo sapiens, UniProt P10721, A829P) | cell-free assay | inhibitor | – | 20 µM | remaining signal | 3.7%
Cc1ccc(C(=O)NCc2ccsc2)cc1C#Cc1cn(C(C)C)c2ncnc(N)c12 | KIT D816H | enzyme activity | inhibitor | – | 1 µM | activity vs control | 11%
O=C(Nc1ccc(Oc2ccc(F)cc2)cc1)N1CCc2ncccc2[C@H]1c1ccc(F)cc1 | Mast/stem cell growth factor receptor Kit (KIT, Homo sapiens, UniProt P10721) | cell-free assay | – | competition with immobilised ligand | 1 µM | remaining binding | 97%
Cc1cc(NC(=O)c2cccc3cc(-c4cccc5[nH]nc(N)c45)ccc23)ccc1F | Mast/stem cell growth factor receptor Kit (KIT, Homo sapiens, UniProt P10721, D816V) | enzyme activity | inhibitor | – | 0.1 µM | activity vs control | 107%
C[C@@H]1CCN(c2nccc(-c3cnn4ncccc34)n2)C1 | Mast/stem cell growth factor receptor Kit (KIT, Homo sapiens, UniProt P10721, V559D) | binding | – | – | 1 µM | remaining binding | 100%
COCCOc1nc(-c2ccc(Cl)nc2)nc2c1CN(C(=O)c1ncn3ccccc13)CC2 | Mast/stem cell growth factor receptor Kit (KIT, Homo sapiens, UniProt P10721, L576P) | cell-free assay | – | competition with immobilised ligand | 0.1 µM | remaining binding | 100%
